Laboratory results taken from ChEMBL document CHEMBL3272035, “(Vinylaryloxy)acetic acids. A new class of diuretic agents. 1. (Diacylvinylaryloxy)acetic acids” (J Med Chem, 1976).

Experiments:
Canis familiaris [1] = assay: Diuretic activity in mongrel dog anesthetized with sodium pentobarbital assessed as urine K+ level at 10 mg/kg, iv measured after 15 to 45 mins post dose (reference value: 5 to 104 uequiv/min); format: functional, Canis lupus familiaris
Canis familiaris [2] = assay: Diuretic activity in mongrel dog anesthetized with sodium pentobarbital assessed as urine volume at 10 mg/kg, iv measured after 15 to 45 mins post dose (reference value: 1 to 4 ml/min); format: functional, Canis lupus familiaris
Canis familiaris [3] = assay: Diuretic activity in mongrel dog anesthetized with sodium pentobarbital assessed as urine Na+ level at 10 mg/kg, iv measured after 15 to 45 mins post dose (reference value: 4 to 82 uequiv/min); format: functional, Canis lupus familiaris
Canis familiaris [4] = assay: Diuretic activity in mongrel dog anesthetized with sodium pentobarbital assessed as urine Na+ level at 25 mg/kg, iv measured after 15 to 45 mins post dose (reference value: 4 to 82 uequiv/min); format: functional, Canis lupus familiaris
Canis familiaris [5] = assay: Diuretic activity in mongrel dog anesthetized with sodium pentobarbital assessed as urine K+ level at 25 mg/kg, iv measured after 15 to 45 mins post dose (reference value: 5 to 104 uequiv/min); format: functional, Canis lupus familiaris
Canis familiaris [6] = assay: Diuretic activity in mongrel dog anesthetized with sodium pentobarbital assessed as urine volume at 25 mg/kg, iv measured after 15 to 45 mins post dose (reference value: 1 to 4 ml/min); format: functional, Canis lupus familiaris
Canis familiaris [7] = assay: Diuretic activity in mongrel dog anesthetized with sodium pentobarbital assessed as urine Na+ level at 1 mg/kg, iv measured after 15 to 45 mins post dose (reference value: 4 to 82 uequiv/min); format: functional, Canis lupus familiaris
Canis familiaris [8] = assay: Diuretic activity in mongrel dog anesthetized with sodium pentobarbital assessed as urine K+ level at 1 mg/kg, iv measured after 15 to 45 mins post dose (reference value: 5 to 104 uequiv/min); format: functional, Canis lupus familiaris
Canis familiaris [9] = assay: Diuretic activity in mongrel dog anesthetized with sodium pentobarbital assessed as urine volume at 1 mg/kg, iv measured after 15 to 45 mins post dose (reference value: 1 to 4 ml/min); format: functional, Canis lupus familiaris
Canis familiaris [10] = assay: Diuretic activity in mongrel dog anesthetized with sodium pentobarbital assessed as urine Cl- level at 1 mg/kg, iv measured after 15 to 45 mins post dose (reference value: 2 to 64 uequiv/min); format: functional, Canis lupus familiaris
Canis familiaris [11] = assay: Diuretic activity in mongrel trained conscious dog assessed as urine volume per 6 hrs at 0.4 mg/kg, po as gelatin capsules relative to control
Canis familiaris [12] = assay: Diuretic activity in mongrel trained conscious dog assessed as urine Cl- level per 6 hrs at 0.4 mg/kg, po as gelatin capsules relative to control
Canis familiaris [13] = assay: Diuretic activity in mongrel dog assessed as urine Cl- level per 6 hrs at 1.27 mg/kg, po as gelatin capsules relative to control
Canis familiaris [14] = assay: Diuretic activity in mongrel dog anesthetized with sodium pentobarbital assessed as urine K+ level at 0.1 mg/kg, iv measured after 15 to 45 mins post dose (reference value: 5 to 104 uequiv/min); format: functional, Canis lupus familiaris
Canis familiaris [15] = assay: Diuretic activity in mongrel dog […] assessed as urine volume per 6 hrs at 1.27 mg/kg, po as gelatin capsules relative to control; format: functional, Canis lupus familiaris
In short: (§1)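 Conscious trained female mongrel dogs (8–10 kg), fasted overnight after 100 ml water the day before. On test day 250 ml water orally, then 500 ml 1 h later. Bladder emptied 1 h afterwards and compound or placebo given in gelatin capsules. Voided urine from metabolism cages pooled with catheter urine at 6 h; volume and Na+, K+, Cl− measured; geometric means.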

Canis familiaris [16] = assay: Diuretic activity in mongrel trained conscious dog assessed as urine Na+ level per 6 hrs at 0.4 mg/kg, po as gelatin capsules relative to control
Canis familiaris [17] = assay: Diuretic activity in mongrel trained conscious dog assessed as urine K+ level per 6 hrs at 0.4 mg/kg, po as gelatin capsules relative to control
Canis familiaris [18] = assay: Diuretic activity in mongrel dog anesthetized with sodium pentobarbital assessed as urine volume at 0.1 mg/kg, iv measured after 15 to 45 mins post dose (reference value: 1 to 4 ml/min); format: functional, Canis lupus familiaris
Canis familiaris [19] = assay: Diuretic activity in mongrel dog anesthetized with sodium pentobarbital assessed as urine Cl- level at 0.1 mg/kg, iv measured after 15 to 45 mins post dose (reference value: 2 to 64 uequiv/min); format: functional, Canis lupus familiaris
Canis familiaris [20] = assay: Diuretic activity in mongrel dog assessed as urine K+ level per 6 hrs at 1.27 mg/kg, po as gelatin capsules relative to control
Canis familiaris [21] = assay: Diuretic activity in mongrel dog assessed as urine Na+ level per 6 hrs at 1.27 mg/kg, po as gelatin capsules relative to control
Canis familiaris [22] = assay: Diuretic activity in mongrel dog anesthetized with sodium pentobarbital assessed as urine Na+ level at 0.1 mg/kg, iv measured after 15 to 45 mins post dose (reference value: 4 to 82 uequiv/min); format: functional, Canis lupus familiaris
Canis familiaris [23] = assay: Diuretic activity in mongrel dog assessed as urine volume per 6 hrs at 1 mg/kg, po as gelatin capsules relative to control
[24] = Half life of the compound in DMF-phosphate buffer at pH 7.4 at 25 degC assessed as SH binding in presence of mercaptoacetic acid; format: physicochemical; settings: DMF-phosphate buffer with mercaptoacetic acid
In short: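 Minutes for half of a standard amount of compound to react with excess mercaptoacetic acid in DMF-phosphate buffer, pH 7.4, 25°.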

Canis familiaris [25] = assay: Diuretic activity in mongrel trained conscious dog assessed as urine Na+ level per 6 hrs at 1 mg/kg, po as gelatin capsules relative to control
Canis familiaris [26] = assay: Diuretic activity in mongrel dog […] assessed as urine K+ level per 6 hrs at 3 mg/kg, po as gelatin capsules relative to control; format: functional, Canis lupus familiaris; in short: as §1
Canis familiaris [27] = assay: Diuretic activity in mongrel dog assessed as urine K+ level per 6 hrs at 1 mg/kg, po as gelatin capsules relative to control
Canis familiaris [28] = assay: Diuretic activity in mongrel dog assessed as urine Cl- level per 6 hrs at 1 mg/kg, po as gelatin capsules relative to control
Canis familiaris [29] = assay: Diuretic activity in mongrel dog […] assessed as urine volume per 6 hrs at 3 mg/kg, po as gelatin capsules relative to control; format: functional, Canis lupus familiaris; in short: as §1
Canis familiaris [30] = assay: Diuretic activity in mongrel dog anesthetized with sodium pentobarbital assessed as urine Cl- level at 10 mg/kg, iv measured after 15 to 45 mins post dose (reference value: 2 to 64 uequiv/min); format: functional, Canis lupus familiaris
Canis familiaris [31] = assay: Diuretic activity in mongrel dog […] assessed as urine Na+ level per 6 hrs at 3 mg/kg, po as gelatin capsules relative to control; format: functional, Canis lupus familiaris; in short: as §1
Canis familiaris [32] = assay: Diuretic activity in mongrel dog […] assessed as urine Cl- level per 6 hrs at 3 mg/kg, po as gelatin capsules relative to control; format: functional, Canis lupus familiaris; in short: as §1

Row | Structure (SMILES) | Activity (Canis familiaris [1]) | Activity (Canis familiaris [2]) | Activity (Canis familiaris [3]) | Activity (Canis familiaris [7]) | Activity (Canis familiaris [8]) | Activity (Canis familiaris [9]) | Activity (Canis familiaris [10]) | also measured
1 | CC(=O)C(=Cc1cc(Cl)ccc1OCC(=O)O)C(C)=O | 20 uEq/min | 2 mL/min | 94 uEq/min | – | – | – | – | –
2 | CC(=O)C(=Cc1cc(Cl)cc(Cl)c1OCC(=O)O)C(C)=O | – | – | – | – | – | – | – | Activity (Canis familiaris [4]): 244 uEq/min; Activity (Canis familiaris [5]): 50 uEq/min; Activity (Canis familiaris [6]): 3 mL/min
3 | CSC(c1ccc(OCC(=O)O)c(Cl)c1Cl)C(C(C)=O)C(C)=O (stereo unspecified) | – | – | – | 571 uEq/min | 78 uEq/min | 6 mL/min | 565 uEq/min | –
4 | CC(=O)C(=Cc1ccc(OCC(=O)O)cc1)C(C)=O | 106 uEq/min | 4 mL/min | 336 uEq/min | – | – | – | – | –
5 | CCC(=O)/C(=C/c1ccc(OCC(=O)O)c(Cl)c1Cl)C(C)=O | – | – | – | 2025 uEq/min | 13 uEq/min | 16 mL/min | 1936 uEq/min | –
6 | CC(=O)C(=Cc1ccc(OCC(=O)O)c(C)c1C)C(C)=O | – | – | – | – | 58 uEq/min | – | – | –
7 | CC(=O)C(C(C)=O)C(Sc1ccccc1C(=O)O)c1ccc(OCC(=O)O)c(Cl)c1Cl (stereo unspecified) | – | – | – | 802 uEq/min | 124 uEq/min | 7 mL/min | 913 uEq/min | –
8 | O=C(O)COc1ccc(C=C2C(=O)C=CC2=O)c(Cl)c1Cl | 94 uEq/min | 4 mL/min | 213 uEq/min | – | – | – | – | –
9 | CC(=O)C(=Cc1ccc(OC(C)C(=O)O)c(Cl)c1Cl)C(C)=O (stereo unspecified) | – | – | – | 847 uEq/min | 71 uEq/min | 8 mL/min | – | –
10 | CC(=O)C(C(C)=O)C(SCC(=O)O)c1ccc(OCC(=O)O)c(Cl)c1Cl (stereo unspecified) | – | – | – | 1569 uEq/min | 178 uEq/min | 4 mL/min | 1628 uEq/min | Activity (Canis familiaris [11]): 575 mL; Activity (Canis familiaris [12]): 8 milliequivalent; Activity (Canis familiaris [13]): 34 milliequivalent; Activity (Canis familiaris [14]): 173 uEq/min; Activity (Canis familiaris [15]): 750 mL; Activity (Canis familiaris [16]): 7 milliequivalent; Activity (Canis familiaris [17]): 3 milliequivalent; Activity (Canis familiaris [18]): 13 mL/min; Activity (Canis familiaris [19]): 1991 uEq/min; Activity (Canis familiaris [20]): 6 milliequivalent; Activity (Canis familiaris [21]): 27 milliequivalent; Activity (Canis familiaris [22]): 1424 uEq/min
11 | CC(=O)/C(=C\c1ccc(OCC(=O)O)c(Cl)c1Cl)C(=O)c1ccccc1 | 105 uEq/min | 6 mL/min | 583 uEq/min | – | – | – | – | –
12 | C=C(CC)C(=O)c1ccc(OCC(=O)O)c(Cl)c1Cl [ETHACRYNIC ACID] | 194 uEq/min | 22 mL/min | 2989 uEq/min | 188 uEq/min | 52 uEq/min | 6 mL/min | 244 uEq/min | Activity (Canis familiaris [23]): 560 mL; half-life [24]: < 1 min; Activity (Canis familiaris [25]): 21 milliequivalent; Activity (Canis familiaris [26]): 7 milliequivalent; Activity (Canis familiaris [27]): 5 milliequivalent; Activity (Canis familiaris [28]): 26 milliequivalent; Activity (Canis familiaris [29]): 571 mL; Activity (Canis familiaris [30]): 3324 uEq/min; Activity (Canis familiaris [31]): 37 milliequivalent; Activity (Canis familiaris [32]): 42 milliequivalent
13 | CC(=O)C(=Cc1ccc(OCC(=O)O)cc1Cl)C(C)=O | – | – | – | 1318 uEq/min | 232 uEq/min | 11 mL/min | – | –
14 | CC(=O)C(C(C)=O)C(SCCO)c1ccc(OCC(=O)O)c(Cl)c1Cl (stereo unspecified) | – | – | – | 405 uEq/min | 80 uEq/min | 5 mL/min | 447 uEq/min | –
15 | CC(=O)C(=Cc1cc(OCC(=O)O)ccc1Cl)C(C)=O | – | – | – | – | – | – | – | Activity (Canis familiaris [6]): 1 mL/min
16 | CCC(=O)C(=Cc1ccc(OCC(=O)O)c(Cl)c1Cl)C(=O)CC | – | – | – | 676 uEq/min | 68 uEq/min | 7 mL/min | – | –
17 | CC(=O)C(Cc1ccc(OCC(=O)O)c(Cl)c1Cl)C(C)=O | 35 uEq/min | 3 mL/min | 198 uEq/min | – | – | – | – | Activity (Canis familiaris [30]): 241 uEq/min
18 | CC(=O)C(=Cc1ccc(OCC(=O)O)c2ccccc12)C(C)=O | – | – | – | 393 uEq/min | 104 uEq/min | 4 mL/min | – | –
19 | O=C(O)COc1ccc(C=C2C(=O)c3ccccc3C2=O)c(Cl)c1Cl | 44 uEq/min | 2 mL/min | 118 uEq/min | – | – | – | – | Activity (Canis familiaris [30]): 29 uEq/min
20 | CC(=O)C(=Cc1ccc(OCC(=O)O)c(Cl)c1Cl)C(C)=O | – | – | – | – | 104 uEq/min | 19 mL/min | – | Activity (Canis familiaris [11]): 762 mL; Activity (Canis familiaris [14]): 87 uEq/min; Activity (Canis familiaris [23]): 492 mL; Activity (Canis familiaris [25]): 30 milliequivalent; Activity (Canis familiaris [27]): 7 milliequivalent; Activity (Canis familiaris [17]): 6 milliequivalent; Activity (Canis familiaris [18]): 9 mL/min; Activity (Canis familiaris [22]): 984 uEq/min
